From ChEMBL document CHEMBL1764968, “Structural simplification of bioactive natural products with multicomponent synthesis. 3. Fused uracil-containing heterocycles as novel topoisomerase-targeting agents” (2011)
Activity calls are given as the source filed them. The rule behind the calls is not given here.

Key:
SK-MEL = assay: Cytotoxicity against human SK-MEL cells after 72 hrs by MTT assay; assay type: functional
Procedure, shortened: (§1)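 Cells plated 24 h in 96-well plates at 10,000–40,000 cells/mL depending on line. U373 grown in MEM, other lines in RPMI, both with 5% heat-inactivated FCS. Cells exposed to compounds (or none, control) for 72 h. MTT reduction to formazan read at 570 nm against 630 nm reference. Sextuplicate per condition.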

[1] = target: T1, DNA topoisomerase 1 (Homo sapiens) (UniProt P11387); assay: Effect on human DNA topoisomerase 1-mediated supercoiled pGEM1 plasmid DNA cleavage complex stabilization at up to 100 uM by agarose gel electrophoresis
T1 sequence (whole entry): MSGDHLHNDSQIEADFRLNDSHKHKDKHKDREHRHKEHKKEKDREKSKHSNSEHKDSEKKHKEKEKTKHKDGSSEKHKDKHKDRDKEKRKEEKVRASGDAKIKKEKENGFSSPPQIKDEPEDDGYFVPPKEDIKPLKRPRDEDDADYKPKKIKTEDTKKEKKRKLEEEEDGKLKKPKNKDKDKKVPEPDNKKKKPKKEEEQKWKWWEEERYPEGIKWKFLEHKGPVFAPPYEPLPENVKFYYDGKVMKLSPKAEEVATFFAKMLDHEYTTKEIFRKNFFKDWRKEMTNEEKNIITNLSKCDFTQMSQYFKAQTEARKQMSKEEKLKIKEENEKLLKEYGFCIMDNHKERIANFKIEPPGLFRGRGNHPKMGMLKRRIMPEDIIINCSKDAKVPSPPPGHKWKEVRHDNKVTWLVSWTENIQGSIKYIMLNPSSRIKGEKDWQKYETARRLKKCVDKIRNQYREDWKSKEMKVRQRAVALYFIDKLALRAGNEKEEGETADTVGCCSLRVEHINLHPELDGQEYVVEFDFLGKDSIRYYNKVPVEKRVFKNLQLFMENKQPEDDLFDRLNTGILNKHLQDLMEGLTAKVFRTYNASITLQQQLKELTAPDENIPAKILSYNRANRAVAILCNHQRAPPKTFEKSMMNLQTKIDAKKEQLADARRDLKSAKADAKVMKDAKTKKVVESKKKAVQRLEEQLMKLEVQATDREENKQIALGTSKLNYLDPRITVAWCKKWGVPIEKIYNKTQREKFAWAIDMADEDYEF

[2] = Cytotoxicity against human U373 cells after 72 hrs by MTT assay; assay type: functional, U-373MG ATCC; conditions: U373 MG; procedure, shortened: as §1
MCF7 = assay: Cytotoxicity against human MCF7 cells after 72 hrs by MTT assay; assay type: functional; conditions: MCF7, 72 h; procedure, shortened: as §1
Jurkat = assay: Cytotoxicity against human Jurkat cells after 72 hrs by MTT assay; assay type: functional; procedure, shortened: as §1
PC-3 = assay: Cytotoxicity against human PC3 cells after 72 hrs by MTT assay; assay type: functional; conditions: PC-3, 72 h; procedure, shortened: as §1
HeLa = assay: Cytotoxicity against human HeLa cells after 72 hrs by MTT assay; assay type: functional; procedure, shortened: as §1
U-373MG ATCC = assay: Cytostatic activity against human U373 cells assessed as morphological changes after 72 hrs by phase contrast microscopy; assay type: functional, cell-based
A549 = assay: Cytotoxicity against human A549 cells after 72 hrs by MTT assay; assay type: functional; conditions: A549, 72 h; procedure, shortened: as §1
LoVo = assay: Cytotoxicity against human LoVo cells after 72 hrs by MTT assay; assay type: functional; procedure, shortened: as §1
[3] = target: T1, DNA topoisomerase 1 (Homo sapiens); assay: Inhibition of human DNA topoisomerase 1-mediated relaxation of supercoiled pGEM1 plasmid DNA at 250 uM after 30 mins by agarose gel electrophoresis
Procedure, shortened: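 Enzyme source: nuclear extract of MCF-7 cells (0.1 μL). 250 ng supercoiled pGEM1 plasmid incubated 30 min at 37 °C with compound (10–250 μM) in 10 mM Tris pH 7.9, 100 mM KCl, 10 mM MgCl2, 0.5 mM DTT, 0.5 mM EDTA, 0.03 mg/mL BSA. Camptothecin 100 μM as positive control. Stopped with SDS/proteinase K, 30 min at 37 °C. Run on 1% agarose, stained with ethidium bromide.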

[4] = target: DNA topoisomerase 2-alpha (Homo sapiens) (UniProt P11388); assay: Inhibition of human DNA topoisomerase 2-mediated decatenation of catenated kinetoplast DNA at 1 uM after 1 hr by agarose gel electrophoresis
Procedure, shortened: (§2)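 0.2 μg catenated kinetoplast DNA incubated 1 h at 37 °C with compound in 50 mM Tris-Cl pH 8.0, 150 mM NaCl, 10 mM MgCl2, 5 mM ATP, 0.5 mM DTT, 30 μg/mL BSA. Doxorubicin 5 μM as positive control. Stopped with SDS/proteinase K, 30 min at 37 °C. Run on 1% agarose (55 V, 2 h), stained with ethidium bromide.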

[5] = target: DNA topoisomerase 2-alpha (Homo sapiens) (UniProt P11388); assay: Inhibition of human DNA topoisomerase 2-mediated decatenation of catenated kinetoplast DNA at 5 uM after 1 hr by agarose gel electrophoresis; procedure, shortened: as §2

Chain of DNA topoisomerase 2-alpha (Homo sapiens) (P11388 whole entry): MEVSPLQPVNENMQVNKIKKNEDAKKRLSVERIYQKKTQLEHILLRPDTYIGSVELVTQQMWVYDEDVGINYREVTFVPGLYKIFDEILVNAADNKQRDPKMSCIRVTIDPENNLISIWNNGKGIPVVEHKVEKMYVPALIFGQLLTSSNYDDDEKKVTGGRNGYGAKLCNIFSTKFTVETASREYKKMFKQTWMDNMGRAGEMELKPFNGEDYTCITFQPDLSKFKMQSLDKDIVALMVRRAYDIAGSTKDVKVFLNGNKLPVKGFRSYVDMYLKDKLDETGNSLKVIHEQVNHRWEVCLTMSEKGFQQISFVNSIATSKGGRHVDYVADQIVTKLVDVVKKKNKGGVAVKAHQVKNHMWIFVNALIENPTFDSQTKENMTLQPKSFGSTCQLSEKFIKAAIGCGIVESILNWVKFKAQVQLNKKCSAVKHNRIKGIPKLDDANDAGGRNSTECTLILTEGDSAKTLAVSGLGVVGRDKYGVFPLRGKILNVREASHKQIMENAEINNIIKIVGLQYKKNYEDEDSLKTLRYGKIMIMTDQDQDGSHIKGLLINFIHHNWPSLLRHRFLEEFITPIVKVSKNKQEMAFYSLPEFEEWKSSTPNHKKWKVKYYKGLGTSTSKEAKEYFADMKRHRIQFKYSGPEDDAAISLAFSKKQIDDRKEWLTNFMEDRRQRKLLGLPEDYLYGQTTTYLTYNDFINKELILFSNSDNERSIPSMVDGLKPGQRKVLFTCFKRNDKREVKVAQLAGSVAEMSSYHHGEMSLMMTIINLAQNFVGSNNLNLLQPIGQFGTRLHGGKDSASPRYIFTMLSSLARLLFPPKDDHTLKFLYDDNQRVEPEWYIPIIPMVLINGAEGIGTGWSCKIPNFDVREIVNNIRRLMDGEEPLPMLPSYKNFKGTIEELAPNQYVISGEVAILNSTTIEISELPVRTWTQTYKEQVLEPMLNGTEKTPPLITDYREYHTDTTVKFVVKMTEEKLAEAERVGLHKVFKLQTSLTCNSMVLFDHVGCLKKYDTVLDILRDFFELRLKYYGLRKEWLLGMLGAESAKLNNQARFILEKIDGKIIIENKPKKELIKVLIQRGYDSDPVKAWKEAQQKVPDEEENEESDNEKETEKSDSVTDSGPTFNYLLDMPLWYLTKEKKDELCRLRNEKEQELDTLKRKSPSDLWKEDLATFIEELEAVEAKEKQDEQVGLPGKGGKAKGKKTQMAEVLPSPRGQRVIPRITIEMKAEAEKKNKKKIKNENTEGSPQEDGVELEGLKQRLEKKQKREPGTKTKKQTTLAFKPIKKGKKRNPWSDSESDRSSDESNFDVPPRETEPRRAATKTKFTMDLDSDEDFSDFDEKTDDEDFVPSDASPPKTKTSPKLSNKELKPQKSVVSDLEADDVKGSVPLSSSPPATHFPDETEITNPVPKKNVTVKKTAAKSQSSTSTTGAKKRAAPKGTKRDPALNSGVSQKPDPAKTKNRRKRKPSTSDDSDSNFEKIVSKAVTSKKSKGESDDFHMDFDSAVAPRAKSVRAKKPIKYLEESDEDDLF

| Activity [1] | inhibition [3] | inhibition [4] | inhibition [5] | Compound | GI50 (SK-MEL) | GI50 [2] | GI50 (MCF7) | GI50 (Jurkat) | GI50 (PC-3) | GI50 (HeLa) | Activity (U-373MG ATCC) | GI50 (A549) | GI50 (LoVo) |
| --- | --- | --- | --- | --- | --- | --- | --- | --- | --- | --- | --- | --- | --- |
| inactive |  |  |  | Cc1ccc(C2C3=C(Nc4[nH]c(=O)[nH]c(=O)c42)c2ccccc2C3=O)cc1C (stereo not given) | 960 nM | 430 nM | 340 nM | 190 nM | 4200 nM | 780 nM | Active | 290 nM | 490 nM |
| inactive | Active |  |  | CSc1ccc(C2C3=C(Nc4[nH]c(=O)[nH]c(=O)c42)c2ccccc2C3=O)cc1 (stereo not given) | 1800 nM | 100 nM | 360 nM | 190 nM | 400 nM | 370 nM | Active | 470 nM | 490 nM |
| inactive |  | Active | Active | Cc1ccc(-c2c3c(nc4[nH]c(=O)[nH]c(=O)c24)-c2ccccc2C3=O)cc1C | 450 nM | 500 nM | 190 nM | 170 nM | 480 nM | 190 nM | Active | 140 nM | 330 nM |
|  |  |  | Active | COc1cccc2c1C(=O)c1c(O)c3c(c(O)c1C2=O)C[C@@](O)(C(=O)CO)C[C@@H]3O[C@H]1C[C@H](N)[C@H](O)[C@H](C)O1 |  |  |  |  |  |  |  |  |  |
| inactive | Active | Active | Active | CSc1ccc(-c2c3c(nc4[nH]c(=O)[nH]c(=O)c24)-c2ccccc2C3=O)cc1 | 230 nM | 100 nM | 450 nM | 50 nM | 190 nM | 170 nM | Active | 610 nM | 290 nM |
|  |  |  |  | COc1ccc(-c2c3c(nc4[nH]c(=O)[nH]c(=O)c24)-c2ccccc2C3=O)cc1OC | 470 nM | 600 nM | 750 nM | 220 nM | > 10000 nM | 530 nM |  | 830 nM | 440 nM |
